Data taken from ChEMBL document CHEMBL5104214, “Efficient selective targeting of Candida CYP51 by oxadiazole derivatives designed from plant cuminaldehyde” (RSC Med Chem, 2022).
Converted amounts (≈) assume the structure as drawn.

Assays:
[Candida] auris [1] = Antifungal activity against Candida auris clinical isolate assessed as inhibition of fungal growth incubated for 24 hrs by microdilution assay; assay type: functional; conditions: Candidozyma auris
Procedure, shortened: (§1)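 Broth microdilution per CLSI. Inoculum 10^5 CFU mL−1, compounds at 1, 3, 5, 10, 25, 50, 100 and 200 μg ml−1, 37 °C for 24 h. Turbidity read at 570 nm. MIC50 is the concentration giving 50% growth inhibition, from curve fitting. Triplicate.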

Candida albicans [2] = test: Antifungal activity against Candida albicans SC5314 assessed as inhibition of fungal growth at 100 ug/ml incubated for 24 hrs by spotting assay relative to control; assay type: functional; set-up: scale not given: the % may be the effect or the level left; conditions: dose 100 µg/ml
Procedure, shortened: (§2)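 Spotting screen: SDA plates streaked with 0.1 ml culture at 10^4 CFU ml−1, 5 μl of compound applied, 24 h at 37 °C. C. albicans SC5314 or C. auris clinical isolate kept on SDA at 37 °C. Growth inhibition judged against untreated control.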

[3] = Cytotoxicity against human F180 cells assessed as cell growth inhibition at 6 times MIC50 against Candida albicans SC5314 incubated for 48 hrs by SRB assay; assay type: toxicity, cell-based; conditions: f180, 48 h
Procedure, shortened: (§3)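 SRB assay on normal human skin fibroblasts F-180 in DMEM with 15% FBS, 37 °C, 5% CO2. Seeded 20 000 cells/well and left overnight, then compounds at 10, 20 and 30 μg ml−1 for 48 h; DMSO vehicle ≤0.1%. TCA fixation, 0.4% SRB stain, dye solubilised in 10 mM Tris, OD 492 nm. Six repeats.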

[4] = Cytotoxicity against human F180 cells assessed as cell growth inhibition at 1 times MIC50 against Candida auris incubated for 48 hrs by SRB assay; assay type: toxicity, cell-based; conditions: f180, 48 h; procedure, shortened: as §3
Candida albicans [5] = test: Antifungal activity against Candida albicans SC5314 assessed as inhibition of fungal growth incubated for 24 hrs by microdilution assay; assay type: functional; procedure, shortened: as §1
[Candida] auris [6] = Antifungal activity against Candida auris clinical isolate assessed as inhibition of fungal growth at 100 ug/ml incubated for 24 hrs by spotting assay relative to control; assay type: functional, Candidozyma auris; set-up: scale not given: the % may be the effect or the level left; conditions: dose 100 µg/ml; procedure, shortened: as §2
[7] = Cytotoxicity against human F180 cells assessed as cell growth inhibition at 10 times MIC50 against Candida albicans SC5314 incubated for 48 hrs by SRB assay; assay type: toxicity, cell-based; conditions: f180, 48 h; procedure, shortened: as §3
[8] = Cytotoxicity against human F180 cells assessed as cell growth inhibition at 15 times MIC50 against Candida auris incubated for 48 hrs by SRB assay; assay type: toxicity, cell-based; conditions: f180, 48 h; procedure, shortened: as §3
[9] = Cytotoxicity against human F180 cells assessed as cell growth inhibition at 60 times MIC50 against Candida albicans SC5314 incubated for 48 hrs by SRB assay; assay type: toxicity, cell-based; conditions: f180, 48 h; procedure, shortened: as §3
[Candida] auris [10] = Potency index, ratio of fluconazole MIC50 to test compound MIC50 for antifungal activity against Candida auris clinical isolate assessed as inhibition of fungal growth incubated for 24 hrs by microdilution assay; assay type: functional, Candidozyma auris
Procedure, shortened: (§4)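 MIC50 ratio. MIC50 of fluconazole and of compound by broth microdilution: 10^5 CFU mL−1 inoculum, 1–200 μg ml−1, 37 °C for 24 h, turbidity at 570 nm, triplicate. Ratio taken as fluconazole MIC50 over compound MIC50.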

Cytochrome P450 3A4 = Cytochrome P450 3A4 (Homo sapiens, UniProt P08684); test: Inhibition of human CYP3A4 using luciferin-IPA as substrate preincubated for 10 mins followed by NADPH addition and measured after 30 mins by luminescence based assay; assay type: ADME
Sequence of Cytochrome P450 3A4 (P08684 whole entry): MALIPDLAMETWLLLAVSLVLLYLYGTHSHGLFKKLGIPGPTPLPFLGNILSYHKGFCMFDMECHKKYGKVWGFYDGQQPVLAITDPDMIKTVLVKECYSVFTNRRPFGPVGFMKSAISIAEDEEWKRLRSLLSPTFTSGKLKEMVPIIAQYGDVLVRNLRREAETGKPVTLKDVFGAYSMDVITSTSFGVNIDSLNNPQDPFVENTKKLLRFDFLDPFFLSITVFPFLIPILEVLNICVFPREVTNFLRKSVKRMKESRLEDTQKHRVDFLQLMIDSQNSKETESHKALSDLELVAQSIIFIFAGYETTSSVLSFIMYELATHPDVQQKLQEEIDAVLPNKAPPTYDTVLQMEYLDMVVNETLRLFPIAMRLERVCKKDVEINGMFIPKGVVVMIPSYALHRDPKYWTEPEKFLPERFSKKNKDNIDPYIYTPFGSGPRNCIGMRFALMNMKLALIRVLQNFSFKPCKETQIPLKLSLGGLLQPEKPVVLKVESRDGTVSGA

[11] = Cytotoxicity against human F180 cells assessed as cell growth inhibition at 37.5 times MIC50 against Candida auris incubated for 48 hrs by SRB assay; assay type: toxicity, cell-based; conditions: f180, 48 h; procedure, shortened: as §3
[12] = target: T1, Lanosterol 14-alpha demethylase (Candida albicans (strain SC5314 / ATCC MYA-2876) (Yeast), UniProt P10613); test: Potency index, ratio of fluconazole IC50 to test compound IC50 for inhibition of Candida albicans CYP51 using 7-ethoxyresorufin as fluorescent substrate incubated for 10 mins in the presence of NADPH by fluorescence based spectroscopic microtiter plate reader analysis
T1 sequence (P10613 whole entry): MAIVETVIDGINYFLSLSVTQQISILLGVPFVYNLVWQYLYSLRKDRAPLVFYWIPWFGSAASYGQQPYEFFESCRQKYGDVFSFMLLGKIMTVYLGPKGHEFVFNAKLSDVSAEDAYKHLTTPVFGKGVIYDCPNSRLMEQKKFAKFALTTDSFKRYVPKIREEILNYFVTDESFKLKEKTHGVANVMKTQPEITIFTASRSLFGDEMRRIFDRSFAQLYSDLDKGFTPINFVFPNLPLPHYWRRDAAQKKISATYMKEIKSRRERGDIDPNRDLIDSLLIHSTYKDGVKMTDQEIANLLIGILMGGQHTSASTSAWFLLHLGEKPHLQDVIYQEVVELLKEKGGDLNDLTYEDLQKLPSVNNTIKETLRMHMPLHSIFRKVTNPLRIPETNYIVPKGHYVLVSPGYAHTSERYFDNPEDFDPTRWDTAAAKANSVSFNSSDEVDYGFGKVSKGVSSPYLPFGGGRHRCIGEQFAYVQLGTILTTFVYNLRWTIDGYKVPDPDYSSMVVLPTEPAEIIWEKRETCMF
Procedure, shortened: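 Ratio of fluconazole IC50 to compound IC50 against CaCYP51. Bactosomes with 7-ethoxyresorufin in pH 7.4 phosphate, 5 mM MgCl2. Inhibitor at 0–100 μg ml−1. Reaction started with 4 mM NADPH, 10 min at 37 °C, resorufin fluorescence ex 572/em 604 nm.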

[13] = target: T1, Lanosterol 14-alpha demethylase; test: Inhibition of Candida albicans CYP51 assessed as ergosterol level incubated for 18 hrs by GC/MS analysis relative to control
Procedure, shortened: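 C. albicans colony grown in SDB 18 h at 37 °C with compound at its MIC50; untreated cells as negative control. Washed, normalized cells saponified in 60% alcoholic KOH, 80 °C 1 h. Sterols hexane-extracted, silylated (MSTFA/TMCS), analysed by GC-MS with ergosterol standard for retention time. Content expressed as AUC treated/AUC untreated × 100.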

[14] = target: T1, Lanosterol 14-alpha demethylase; test: Inhibition of candida albicans CYP51 using 7-ethoxyresorufin as fluorescent substrate incubated for 10 mins in the presence of NADPH by fluorescence based spectroscopic microtiter plate reader analysis
Procedure, shortened: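 CaCYP51 bactosomes in pH 7.4 phosphate buffer with 5 mM MgCl2 and the substrate 7-ethoxyresorufin. Inhibitor at 0, 0.1, 1, 10 and 100 μg ml−1. Started with 4 mM NADPH, shaken 10 min at 37 °C under yellow light. Resorufin read every 30 s (ex 572/em 604 nm). IC50 from curve fitting; fluconazole positive control.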

Candida albicans [15] = test: Potency index, ratio of fluconazole MIC50 to test compound MIC50 for antifungal activity against Candida albicans SC5314 assessed as inhibition of fungal growth incubated for 24 hrs by microdilution assay; assay type: functional; procedure, shortened: as §4
[16] = test system: CYP3A4 vs Candida albicans CYP51; test: Selectivity index, ratio of IC50 for inhibition of human CYP3A4 using luciferin-IPA as substrate to IC50 for inhibition of candida albicans CYP51 using 7-ethoxyresorufin as fluorescent substrate; assay type: toxicity; conditions: probe luciferin-IPA (CYP3A4), 7-ethoxyresorufin (CYP51)
[17] = Cytotoxicity against human F180 cells assessed as cell growth inhibition at 3 times MIC50 against Candida albicans SC5314 incubated for 48 hrs by SRB assay; assay type: toxicity, cell-based; conditions: f180, 48 h; procedure, shortened: as §3
[18] = Cytotoxicity against human F180 cells assessed as cell growth inhibition at 2.3 times MIC50 against Candida auris incubated for 48 hrs by SRB assay; assay type: toxicity, cell-based; conditions: f180, 48 h; procedure, shortened: as §3

Compound	MIC50 ([Candida] auris [1])	Activity (Candida albicans [2])	Activity [3]	Activity [4]	MIC50 (Candida albicans [5])	Activity ([Candida] auris [6])	Activity [7]	Activity [8]	Activity [9]	Ratio ([Candida] auris [10])	IC50 (Cytochrome P450 3A4)	Activity [11]	Ratio IC50 [12]	inhibition (INH) [13]	IC50 [14]	Ratio (Candida albicans [15])	selectivity ratio [16]	Activity [17]	Activity [18]
COc1cccc(Nc2nnc(-c3ccc(C(C)(C)C)cc3)o2)c1	30 µg/mL (≈ 92.8 µM)	57%	Non-Toxic	Non-Toxic	5 µg/mL (≈ 15.5 µM)	86%	–	–	–	–	–	–	–	–	–	–	–	–	–
CC(C)c1ccc(-c2nnc(Nc3ccc(F)cc3)o2)cc1	2.08 µg/mL (≈ 7 µM)	80%	–	–	3 µg/mL (≈ 10.1 µM)	40%	Non-Toxic	Non-Toxic	–	–	–	–	–	–	–	–	–	–	–
CC(C)(C)c1ccc(-c2nnc(Nc3ccc(Cl)cc3)o2)cc1	0.8 µg/mL (≈ 2.44 µM)	99.3%	–	–	0.5 µg/mL (≈ 1.53 µM)	99%	–	–	Non-Toxic	750	> 30500 µM	Non-Toxic	10	70.3%	2.75 µM	50	> 10000	–	–
COc1cccc(Nc2nnc(-c3ccc(C(C)C)cc3)o2)c1	12 µg/mL (≈ 38.8 µM)	83%	–	–	10 µg/mL (≈ 32.3 µM)	85%	–	–	–	–	–	–	–	–	–	–	–	Non-Toxic	Non-Toxic
OC(Cn1cncn1)(Cn1cncn1)c1ccc(F)cc1F [FLUCONAZOLE]	600 µg/mL (≈ 1960 µM)	–	–	–	25 µg/mL (≈ 81.6 µM)	–	–	–	–	–	–	–	–	35.6%	29 µM	–	–	–	–
